Test results reported in PMC10692386 (Acta Pharmaceutica Sinica. B, 2023).
≈ marks a conversion by molar mass, not a printed value.

How the values were obtained:
[1] = test system: HIV-1 mutant K103N; test: Anti-HIV-1 efficacy against mutant K103N in MT-4 cells; type: cell-based; settings: Human immunodeficiency virus 1, MT4, read-out: EC50 K103N
Outline: (§1)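 MT-4 cells were infected with HIV-1 RT mutant strains. EC50 was the concentration giving 50% protection against viral cytopathicity, averaged from at least three independent experiments. Cytotoxicity in mock-infected cultures was read by MTT.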

[2] = test system: HIV-1 mutant Y181C; test: Anti-HIV-1 efficacy against mutant Y181C in MT-4 cells; type: cell-based; settings: Human immunodeficiency virus 1, MT4, read-out: EC50 Y181C
Outline: as §1

[3] = target: CYP2D6 (Homo sapiens, UniProt P10635); test: Cytochrome P450 inhibition assay, CYP2D6; type: in vitro ADME
[4] = Cytotoxicity in mock-infected MT-4 cell cultures; type: cell-based; settings: human, mock-infected MT-4 cells
[5] = target: CYP2C9 (Homo sapiens, UniProt P11712); test: Cytochrome P450 inhibition assay, CYP2C9; type: in vitro ADME
[6] = test system: WT HIV-1; test: Anti-HIV-1 activity in MT-4 cells infected with HIV-1; type: cell-based
[7] = target: CYP2C19 (Homo sapiens, UniProt P33261); test: biochemical
[8] = test system: HIV-1 mutant Y188L; test: Anti-HIV-1 efficacy against mutant Y188L in MT-4 cells; type: cell-based; settings: Human immunodeficiency virus 1, MT4, read-out: EC50 Y188L
Outline: as §1

[9] = Aqueous solubility; type: physicochemical
[10] = target: hERG potassium channels (Homo sapiens, UniProt Q12809); test: hERG channel Qpatch assay in CHO-hERG cells; type: cell-based
[11] = test system: HIV-1 mutant E138K; test: Anti-HIV-1 efficacy against mutant E138K in MT-4 cells; type: cell-based; settings: Human immunodeficiency virus 1, MT4, read-out: EC50 E138K
Outline: as §1

[12] = target: WT HIV-1 RT (Human immunodeficiency virus type 1 group M subtype B, UniProt P03366); test: Inhibition of WT HIV-1 RT; type: biochemical
[13] = PK study in Sprague-Dawley rats; type: in vivo; settings: rat, plasma
Outline: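 Six SD rats, 180–220 g, were fasted 12 h and randomised into an intravenous arm (1 mg/kg) and an intragastric arm. Blood was drawn from pre-dose to 720 min into heparin, and plasma was stored at −80 °C. Plasma was precipitated with acetonitrile, dried under nitrogen, reconstituted and assayed by HPLC-MS/MS. PK parameters and bioavailability came from concentration–time data.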

[14] = test system: K103N, L100I, E138K, Y181C, and K103N + Y181C; test: Anti-HIV-1 efficacy against mutant panel; type: cell-based; settings: Human immunodeficiency virus 1, read-out: EC50 value range
Outline: as §1

[15] = test system: HIV-1 mutant K103N + Y181C; test: Anti-HIV-1 efficacy against mutant K103N + Y181C in MT-4 cells; type: cell-based; settings: Human immunodeficiency virus 1, MT4, read-out: EC50 K103N + Y181C
Outline: as §1

[16] = Acute toxicity assay; type: in vivo, ICR mice; settings: single intragastric administration of 1.2 g/kg
Outline: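 ICR mice, 24–28 g, aged 5–6 weeks (4 male, 4 female), were randomised into 4 groups. Test compound was given as a single intragastric dose. Body weight, behaviour and coat colour were followed for 14 days. Mice were then euthanised, and kidney, lung, spleen, liver, heart and brain were HE-stained for histology.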

[17] = test system: HIV-1 mutant L100I; test: Anti-HIV-1 efficacy against mutant L100I in MT-4 cells; type: cell-based; settings: Human immunodeficiency virus 1, MT4, read-out: EC50 L100I
Outline: as §1

[18] = target: T1, CYP1A2 (Homo sapiens, UniProt P05177); test: Cytochrome P450 inhibition assay, CYP1A2; type: in vitro ADME
T1 sequence (P05177 1-516): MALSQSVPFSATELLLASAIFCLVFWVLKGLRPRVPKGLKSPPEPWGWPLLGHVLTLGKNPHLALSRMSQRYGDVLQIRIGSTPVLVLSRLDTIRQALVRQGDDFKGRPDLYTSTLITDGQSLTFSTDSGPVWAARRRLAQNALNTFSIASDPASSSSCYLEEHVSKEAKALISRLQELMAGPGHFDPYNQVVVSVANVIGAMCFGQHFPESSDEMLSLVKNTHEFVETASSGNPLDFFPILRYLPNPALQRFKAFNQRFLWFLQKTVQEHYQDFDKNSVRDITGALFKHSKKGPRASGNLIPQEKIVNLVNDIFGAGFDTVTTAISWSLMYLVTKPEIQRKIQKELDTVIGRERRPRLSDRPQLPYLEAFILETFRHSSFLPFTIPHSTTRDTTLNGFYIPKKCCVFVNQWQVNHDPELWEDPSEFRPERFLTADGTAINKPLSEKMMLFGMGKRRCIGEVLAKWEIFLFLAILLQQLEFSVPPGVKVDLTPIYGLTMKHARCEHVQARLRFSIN

[19] = target: CYP3A4 (Homo sapiens, UniProt P08684); test: Cytochrome P450 inhibition assay, CYP3A4; type: in vitro ADME
Sequence of CYP3A4 (P08684 whole entry): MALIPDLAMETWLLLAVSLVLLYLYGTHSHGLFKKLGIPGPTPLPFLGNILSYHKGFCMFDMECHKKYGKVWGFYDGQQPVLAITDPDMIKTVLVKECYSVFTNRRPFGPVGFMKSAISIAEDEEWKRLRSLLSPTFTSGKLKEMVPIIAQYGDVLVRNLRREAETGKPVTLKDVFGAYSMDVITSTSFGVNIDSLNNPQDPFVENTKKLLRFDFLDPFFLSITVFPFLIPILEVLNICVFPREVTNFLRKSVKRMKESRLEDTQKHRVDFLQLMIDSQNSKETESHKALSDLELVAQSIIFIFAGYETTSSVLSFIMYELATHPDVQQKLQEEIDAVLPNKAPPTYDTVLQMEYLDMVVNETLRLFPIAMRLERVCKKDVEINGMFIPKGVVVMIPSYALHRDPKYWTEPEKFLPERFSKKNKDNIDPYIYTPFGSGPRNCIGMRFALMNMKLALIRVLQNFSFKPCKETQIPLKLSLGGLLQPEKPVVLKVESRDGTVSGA

Sequence of hERG potassium channels (Q12809 whole entry): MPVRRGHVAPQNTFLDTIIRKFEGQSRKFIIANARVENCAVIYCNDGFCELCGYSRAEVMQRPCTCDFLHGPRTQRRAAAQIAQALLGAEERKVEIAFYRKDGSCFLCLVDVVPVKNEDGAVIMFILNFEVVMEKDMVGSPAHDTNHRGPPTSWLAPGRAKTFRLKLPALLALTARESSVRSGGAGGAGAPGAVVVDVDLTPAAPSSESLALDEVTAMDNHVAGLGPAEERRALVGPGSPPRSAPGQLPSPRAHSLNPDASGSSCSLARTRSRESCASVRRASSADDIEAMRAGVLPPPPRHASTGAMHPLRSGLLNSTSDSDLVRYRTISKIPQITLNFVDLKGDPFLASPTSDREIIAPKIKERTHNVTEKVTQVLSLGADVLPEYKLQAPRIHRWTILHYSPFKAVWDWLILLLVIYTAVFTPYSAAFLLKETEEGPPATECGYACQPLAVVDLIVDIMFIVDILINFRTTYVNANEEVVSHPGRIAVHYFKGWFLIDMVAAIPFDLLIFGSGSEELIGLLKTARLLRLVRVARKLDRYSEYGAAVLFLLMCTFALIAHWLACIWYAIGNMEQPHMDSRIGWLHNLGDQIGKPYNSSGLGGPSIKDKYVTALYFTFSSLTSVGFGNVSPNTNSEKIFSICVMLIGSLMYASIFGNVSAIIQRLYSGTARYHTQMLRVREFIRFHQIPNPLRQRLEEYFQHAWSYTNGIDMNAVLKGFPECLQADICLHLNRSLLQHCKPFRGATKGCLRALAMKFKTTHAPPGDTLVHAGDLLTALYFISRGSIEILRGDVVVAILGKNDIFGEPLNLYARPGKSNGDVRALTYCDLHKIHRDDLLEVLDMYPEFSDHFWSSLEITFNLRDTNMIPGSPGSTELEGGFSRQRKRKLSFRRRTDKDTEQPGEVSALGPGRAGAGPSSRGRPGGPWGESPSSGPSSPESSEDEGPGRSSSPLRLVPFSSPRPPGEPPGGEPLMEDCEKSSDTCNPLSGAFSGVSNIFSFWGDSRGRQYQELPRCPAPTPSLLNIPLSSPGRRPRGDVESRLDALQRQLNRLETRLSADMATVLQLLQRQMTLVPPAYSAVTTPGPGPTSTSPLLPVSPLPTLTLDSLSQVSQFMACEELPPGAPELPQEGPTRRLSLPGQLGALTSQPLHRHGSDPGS
Sequence of CYP2C19 (P33261 whole entry): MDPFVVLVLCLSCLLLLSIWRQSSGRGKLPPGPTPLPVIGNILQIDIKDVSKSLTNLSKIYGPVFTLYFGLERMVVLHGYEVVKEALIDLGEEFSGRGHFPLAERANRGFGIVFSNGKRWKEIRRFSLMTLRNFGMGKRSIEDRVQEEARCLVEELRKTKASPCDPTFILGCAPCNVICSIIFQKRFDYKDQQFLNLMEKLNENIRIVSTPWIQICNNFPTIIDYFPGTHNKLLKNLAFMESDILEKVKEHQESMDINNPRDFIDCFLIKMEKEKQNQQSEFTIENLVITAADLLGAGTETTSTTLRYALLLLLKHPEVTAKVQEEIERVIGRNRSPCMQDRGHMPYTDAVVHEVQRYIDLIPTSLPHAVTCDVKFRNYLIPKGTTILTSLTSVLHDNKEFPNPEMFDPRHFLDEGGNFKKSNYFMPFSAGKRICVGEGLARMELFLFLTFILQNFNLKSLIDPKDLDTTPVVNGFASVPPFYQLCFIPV
Sequence of CYP2D6 (P10635 whole entry): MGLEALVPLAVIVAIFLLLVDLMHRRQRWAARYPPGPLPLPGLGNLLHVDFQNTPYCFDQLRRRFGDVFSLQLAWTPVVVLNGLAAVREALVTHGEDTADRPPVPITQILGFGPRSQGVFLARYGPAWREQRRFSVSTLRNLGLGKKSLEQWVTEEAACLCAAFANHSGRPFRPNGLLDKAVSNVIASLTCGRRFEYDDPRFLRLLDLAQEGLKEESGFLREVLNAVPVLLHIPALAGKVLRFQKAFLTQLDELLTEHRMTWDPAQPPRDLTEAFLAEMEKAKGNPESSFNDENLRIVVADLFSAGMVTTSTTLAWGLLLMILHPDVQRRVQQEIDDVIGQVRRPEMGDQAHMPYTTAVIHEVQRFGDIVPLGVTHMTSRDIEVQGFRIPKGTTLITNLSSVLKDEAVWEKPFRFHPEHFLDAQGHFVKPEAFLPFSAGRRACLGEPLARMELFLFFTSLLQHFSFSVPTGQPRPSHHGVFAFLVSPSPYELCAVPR
Sequence of CYP2C9 (P11712 whole entry): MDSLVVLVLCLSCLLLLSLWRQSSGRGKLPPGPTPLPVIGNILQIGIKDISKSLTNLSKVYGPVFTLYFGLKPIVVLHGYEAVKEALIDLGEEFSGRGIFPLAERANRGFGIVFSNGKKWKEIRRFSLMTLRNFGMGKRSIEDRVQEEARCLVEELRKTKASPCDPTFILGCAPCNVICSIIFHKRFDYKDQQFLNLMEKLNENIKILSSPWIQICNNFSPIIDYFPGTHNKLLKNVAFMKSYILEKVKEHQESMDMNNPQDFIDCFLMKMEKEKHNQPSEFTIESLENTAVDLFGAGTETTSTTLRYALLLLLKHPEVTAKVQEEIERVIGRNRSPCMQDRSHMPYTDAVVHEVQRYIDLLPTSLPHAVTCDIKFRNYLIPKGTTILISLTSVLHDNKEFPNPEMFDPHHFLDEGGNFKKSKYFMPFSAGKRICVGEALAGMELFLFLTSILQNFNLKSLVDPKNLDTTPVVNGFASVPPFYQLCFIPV

SMILES: Cn1c(Cn2ccc(C(F)(F)F)c(Oc3cccc4cnccc34)c2=O)n[nH]c1=O [7w]
- EC50 [1]: 71 ± 19 nM
- EC50 [2]: 50 ± 11 nM
- IC50 [3]: > 50000 nM
- CC50 [4]: 274000 ± 10600 nM
- IC50 [5]: 19600 nM
- EC50 ([6]; Human immunodeficiency virus 1, MT4): 22 ± 10 nM
- SI ([6]; selectivity index, the ratio of CC50/EC50, WT HIV-1): 12,497.73
- IC50 [7]: 26800 nM
- EC50 [8]: 5350 ± 2150 nM
- solubility ([9]; pH 2, aqueous buffer): 4470 µg/mL (≈ 10700 µM)
- solubility ([9]; pH 7, aqueous buffer): 38 µg/mL (≈ 91.1 µM)
- solubility ([9]; pH 7.4, aqueous buffer): 53 µg/mL (≈ 127 µM)
- IC50 [10]: > 40000 nM
- EC50 [11]: 49 ± 13 nM
- IC50 [12]: 120 ± 7 nM
- Cmax ([13]; iv, 1 mg/kg): 456 ± 51.1 ng/mL
- Tmax ([13]; iv, 1 mg/kg): 4.98 min
- half-life ([13]; iv, 1 mg/kg): 17.4 ± 12.6 min
- AUC ([13]; iv, 1 mg/kg, AUC0‒t, 1.0 mg/kg (i.v.)): 229 ± 45.3 ng·h/mL
- AUC ([13]; iv, 1 mg/kg, AUC0‒∞, 1.0 mg/kg (i.v.)): 230 ± 46 ng·h/mL
- MRT ([13]; iv, 1 mg/kg, MRT0‒t, 1.0 mg/kg (i.v.)): 21.1 ± 2.5 min
- MRT ([13]; iv, 1 mg/kg, MRT0‒∞, 1.0 mg/kg (i.v.)): 22 ± 28 min
- Cmax ([13]; po, 5 mg/kg): 2888 ± 9.71 ng/mL
- Tmax ([13]; po, 5 mg/kg): 25 ± 8.64 min
- bioavailability ([13]; po, 5 mg/kg): 27.1 ± 0.0219%
- half-life ([13]; po, 5 mg/kg): 107 ± 17.4 min
- AUC ([13]; po, 5 mg/kg, AUC0‒t, 5.0 mg/kg (p.o.)): 304 ± 24.5 ng·h/mL
- AUC ([13]; po, 5 mg/kg, AUC0‒∞, 5.0 mg/kg (p.o.)): 312 ± 25.3 ng·h/mL
- MRT ([13]; po, 5 mg/kg, MRT0‒t, 5.0 mg/kg (p.o.)): 70.2 ± 9.18 min
- MRT ([13]; po, 5 mg/kg, MRT0‒∞, 5.0 mg/kg (p.o.)): 85.2 ± 8.4 min
- EC50 [14]: 35 to 140 nM
- EC50 [15]: 140 ± 90 nM
- Pathological damage of six main organs (HE staining) ([16]; after 14 days): no obvious pathological damage
- Behavior and weight ([16]; observed 14 days): normal behavior and weight
- Mortality ([16]; observed 14 days): did not result in any fatalities
- EC50 [17]: 38 ± 17 nM
- IC50 [18]: > 50000 nM
- IC50 [19]: > 50000 nM
